{
  "source": "ChEMBL document CHEMBL4346745",
  "about": "“Urea moiety as amide bond mimetic in peptide-like inhibitors of VEGF-A165/NRP-1 complex” (Bioorg Med Chem Lett, 2019)",
  "key": {"[1]": {"test": "Stability in human plasma assessed as enzymatic cleavage of Lys(epsilon)-Arg(U) bond at 1 uM after 96 hrs by LC-MS analysis", "type": "ADME, cell-free", "procedure,_shortened": "(§1)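 Compounds incubated in human plasma at 37 °C; aliquots withdrawn at selected time intervals up to 96 h and analysed by RP-HPLC and LC-MS to follow parent loss and the fragments formed.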"}, "[2]": {"test": "Drug metabolism in human plasma assessed as (S)-2-amino-6-(3-((S)-2-amino-5-guanidinopentyl)ureido)hexanoic acid metabolite formation at 1 uM after 96 hrs by LC-MS analysis", "type": "ADME, cell-free", "procedure,_shortened": "as §1"}, "[3]": {"molecular_target": "Neuropilin-1 (Homo sapiens, UniProt O14786)", "sequence (O14786 whole entry)": "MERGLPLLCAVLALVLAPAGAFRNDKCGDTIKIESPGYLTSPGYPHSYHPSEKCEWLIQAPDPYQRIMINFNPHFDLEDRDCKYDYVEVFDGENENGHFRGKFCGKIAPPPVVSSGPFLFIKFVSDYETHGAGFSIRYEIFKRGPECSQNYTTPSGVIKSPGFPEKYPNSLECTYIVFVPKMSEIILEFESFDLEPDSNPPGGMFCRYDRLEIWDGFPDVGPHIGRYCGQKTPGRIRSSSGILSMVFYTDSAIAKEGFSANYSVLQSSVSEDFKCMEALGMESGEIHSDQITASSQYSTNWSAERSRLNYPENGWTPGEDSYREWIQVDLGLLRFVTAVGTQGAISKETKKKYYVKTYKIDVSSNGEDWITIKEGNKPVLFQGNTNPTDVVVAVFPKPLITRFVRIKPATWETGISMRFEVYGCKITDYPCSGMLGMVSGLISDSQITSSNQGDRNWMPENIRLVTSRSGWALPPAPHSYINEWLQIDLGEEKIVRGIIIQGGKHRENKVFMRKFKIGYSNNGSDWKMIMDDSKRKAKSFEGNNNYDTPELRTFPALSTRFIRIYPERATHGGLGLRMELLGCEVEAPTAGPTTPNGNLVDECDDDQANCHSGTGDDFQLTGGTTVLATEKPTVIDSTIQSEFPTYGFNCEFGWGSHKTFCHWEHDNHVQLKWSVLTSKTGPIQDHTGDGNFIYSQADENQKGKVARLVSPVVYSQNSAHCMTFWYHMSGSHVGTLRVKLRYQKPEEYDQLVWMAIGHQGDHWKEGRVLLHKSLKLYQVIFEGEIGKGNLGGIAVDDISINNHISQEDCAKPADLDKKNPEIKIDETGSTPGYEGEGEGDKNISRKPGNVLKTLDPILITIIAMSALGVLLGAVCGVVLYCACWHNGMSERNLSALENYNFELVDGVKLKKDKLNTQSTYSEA", "test": "Inhibition of biotinylated human VEGF-A165 binding to recombinant human NRP1 receptor after 2 hrs by chemiluminescence analysis relative to control", "procedure,_shortened": "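ELISA-like competition format with chemiluminescent read-out of VEGF-A165 bound to NRP-1 in the presence of test peptidomimetic.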"}, "[4]": {"test": "Metabolic stability in human plasma assessed as compound remaining at 1 uM after 96 hrs by RP-HPLC and LC-MS analysis relative to control", "type": "ADME, cell-free", "conditions": "read-out: Stability", "procedure,_shortened": "as §1"}, "[5]": {"test": "Retention time in human plasma treated with 1 uM (S)-2-((S)-1-((S)-1-((S)-2-amino-6-(3-((S)-2-amino-5-guanidinopentyl)ureido)hexanoyl)pyrrolidine-2-carbonyl)pyrrolidine-2-carboxamido)-5-guanidinopentanoic acid at 1 uM after 96 hrs by LC-MS analysis", "type": "ADME, cell-free", "procedure,_shortened": "as §1"}, "[6]": {"test": "Retention time in human plasma treated with 1 uM (S)-5-guanidino-2-((S)-1-((6S,15S,18R)-1,6,15-triamino-18-(2-aminoethyl)-1-imino-9,16-dioxo-2,8,10,17-tetraazanonadecane)-2,3-dihydro-1H-pyrrole-2-carboxamido)pentanoic acid at 1 uM after 96 hrs by LC-MS analysis", "type": "ADME, cell-free", "procedure,_shortened": "as §1"}},
  "note": "Numbered stars: 1 amine (or outer) side, 2 acyl side, 3 side chain; on linkers, the order of the positions; unused ones are H or OH. Square brackets hold non-standard residues; d marks the D form. Side chains are listed from the residue outwards. Peptide text beside a SMILES is read from it. * marks the point of attachment. X1 = N=C(N)NCCC[C@H](N)CN*; ΔPro = O=C(O)[C@@H]1C=CCN1; Dab = NCC[C@H](N)C(=O)O; CO = O=C([*:1])[*:2]",
  "data": [
    {"smiles": "N=C(N)NCCC[C@H](N)CNC(=O)NCCCC[C@H](N)C(=O)N1CCC[C@H]1C(=O)N1CCC[C@H]1C(=O)N[C@@H](CCCNC(=N)N)C(=O)O", "note": "(H-K([CO-X1])PPR-OH)", "values": [
      {"measurement": "Stability", "setting": "[1]", "result": "Stable"},
      {"measurement": "Drug metabolism", "setting": "[2]", "result": "Metabolite_Detected"},
      {"measurement": "IC50", "setting": "[3]", "result": 7.7, "unit": "µM"},
      {"measurement": "remaining at 96 h, 1 µM", "setting": "[4]", "result": "40 to 45", "unit": "%"}
    ]},
    {"smiles": "N=C(N)NCCC[C@H](N)CNC(=O)NCCCC[C@H](N)C(=O)O", "values": [
      {"measurement": "Retention_time", "setting": "[5]", "result": 3, "unit": "min"},
      {"measurement": "Retention_time", "setting": "[6]", "result": 2.92, "unit": "min"}
    ]},
    {"smiles": "N=C(N)NCCC[C@H](N)CNC(=O)NCCCC[C@H](N)C(=O)N[C@H](CCN)C(=O)N1CC[C@H]1C(=O)N[C@@H](CCCNC(=N)N)C(=O)O", "values": [
      {"measurement": "IC50", "setting": "[3]", "result": 26, "unit": "µM"}
    ]},
    {"smiles": "N=C(N)NCCC[C@H](N)CNC(=O)NCCCC[C@H](N)C(=O)N[C@@H](CCN)C(=O)N1CC=C[C@H]1C(=O)O", "values": [
      {"measurement": "Retention_time", "setting": "[6]", "result": 9.02, "unit": "min"}
    ]},
    {"smiles": "N=C(N)NCCC[C@H](NC(=O)[C@@H]1C=CCN1C(=O)[C@@H](N)CCN)C(=O)O", "note": "(H-[Dab]-[ΔPro]-Arg-OH)", "values": [
      {"measurement": "Retention_time", "setting": "[6]", "result": 0.98, "unit": "min"}
    ]},
    {"smiles": "N=C(N)NCCC[C@H](N)CNC(=O)NCCCC[C@H](N)C(=O)N[C@H](CCN)C(=O)N1C2CCCCC2C[C@H]1C(=O)N[C@@H](CCCNC(=N)N)C(=O)O", "note": "(stereo not given in full)", "values": [
      {"measurement": "IC50", "setting": "[3]", "result": 5.4, "unit": "µM"}
    ]}
  ]
}
